INS-1E GSIS act: GLuc luminescence reporter in INS-1E cells, primary screen for activators of glucose-dependent secretion of insulin; INS-1E GLuc reporter insulin secretion, 2-3 h; activation, % at 16.6 µM; actives 0.61% (n = 370,000);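 active means lowest replicate activation of at least 40%, so every replicate reaches that level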
HIV Env fusion: inhibitors of HIV Env-mediated cell fusion; AID 651610; actives 1.1% (n = 360,000); HeLa-JRFL Env/CEM21 cell fusion, luciferase; inhibition, % at 12.3 µM;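 active means mean replicate inhibition score of at least 50 and every replicate individually at or above 50; inconclusive means only one of the two criteria met; inactive means mean below 50 and not all replicates reaching 50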
GSK3A inh: human GSK-3 alpha kinase inhibition | ADP-Glo luminescence, 60 min | inhibition, % at 10 µM | actives 0.1% (n = 320,000) | AID 2650;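 active means more than half of replicates show inhibition above 20%; inconclusive means some but at most half of replicates above 20% inhibition; inactive means no replicate shows inhibition above 20%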;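 further: GST-tagged GSK-3 alpha with peptide substrate and 25 µM ATP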
STK33 kinase inh: inhibitors of human STK33 kinase; Q9BYT3; purified STK33, MBP phosphorylation, ADP-Glo luminescence; inhibition, % at 10 µM; actives 0.073% (n = 320,000);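 active means inhibition at or above 25%, using the most active replicate where run in duplicate; inactive means inhibition below 25%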
Target sequence (Q9BYT3 whole entry, looked up): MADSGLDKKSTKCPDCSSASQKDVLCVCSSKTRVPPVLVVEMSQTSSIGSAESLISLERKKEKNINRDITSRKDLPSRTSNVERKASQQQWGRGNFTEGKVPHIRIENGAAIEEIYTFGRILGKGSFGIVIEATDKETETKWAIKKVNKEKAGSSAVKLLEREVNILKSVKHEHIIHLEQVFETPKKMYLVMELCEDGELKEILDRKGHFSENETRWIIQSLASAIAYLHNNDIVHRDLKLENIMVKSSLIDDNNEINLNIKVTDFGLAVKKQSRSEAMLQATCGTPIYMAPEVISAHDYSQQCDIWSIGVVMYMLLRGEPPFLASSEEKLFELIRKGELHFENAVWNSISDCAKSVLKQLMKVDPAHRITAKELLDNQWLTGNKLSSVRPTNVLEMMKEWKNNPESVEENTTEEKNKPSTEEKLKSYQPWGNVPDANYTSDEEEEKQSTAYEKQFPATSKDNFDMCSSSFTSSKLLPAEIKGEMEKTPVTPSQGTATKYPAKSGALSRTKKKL
CDK5 inh: inhibitors of human CDK5/p35 kinase. Q00535+Q15078. Recombinant CDK5/p35, ADP-Glo luminescence, 60 min. inhibition, % at 10 µM. actives 0.01% (n = 330,000);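 active means highest replicate inhibition of at least 50% and at least 75% of replicates reaching 50%; inconclusive means only one of the two criteria met; inactive means both criteria failed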
GSK3B inh: inhibitors of human GSK3beta kinase; GST-GSK3beta kinase, ADP-Glo luminescence, 60 min; hits give low values; activity score (negative = inhibition), % at 10 µM; actives 0.038% (n = 300,000);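 active means more than half of replicate wells score below -50%, meaning over 50% inhibition versus plate controls; inconclusive means some replicates but at most half score below -50%; inactive means no replicate scores below -50%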
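Test system: GST-tagged human GSK3beta kinase, cell-free; evaluation: activity score scaled between in-plate DMSO and GW8510 controls; measured by: ADP-Glo luminescence; incubation: 60 min reaction, RT; benchmarks: DMSO and 20 µM GW8510; reagent: peptide substrate plus 25 µM ATP (final); medium: Tris/MgCl2 kinase buffer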
Hits are given with their value; 0 = inactive; ? = inconclusive; - = not tested or not shown; [ ] = another dose, or the depositor's remark. A selection: hits, their analogues and other compounds. The true share with any hit is near 1.4%.

SMILES | INS-1E GSIS act | HIV Env fusion | GSK3A inh | STK33 kinase inh | CDK5 inh | GSK3B inh
CCC(C)N(C(=O)CSc1nncn1C)C1CCS(=O)(=O)C1 (configuration not stated) | 102 | 0 | 0 | 0 | 0 | -
COc1ccccc1CCNC(=O)CSc1nc(-c2ccco2)cc(C(F)(F)F)n1 | 0 | 59 | 0 | 0 | 0 | 0
CN(C)CCOc1ccc(/C(=C(/CCCl)c2ccccc2)c2ccccc2)cc1 | 104 | - | - | - | 0 | 0
COc1ccc([Si](C)(C)[C@@H]2[C@@H](CCO)O[C@]3(C(=O)N(Cc4ccc(N5CCOC5=O)cc4)c4ccccc43)[C@H]2C)cc1 | - | 57[16.7 µM] | - | - | - | -
Cn1c(=O)[nH]c(=O)c2c1nc(N1CCNCC1)n2Cc1ccccc1 | 0 | 0 | - | - | 0 | 0
CCCCCCCCN1C(=O)[C@H](CC(=O)NCc2cccc3ccccc23)C[C@@]2(C(=O)OCC)CCCC=C12 | - | 76 | - | - | - | -
COc1cccc(C(=O)c2sc(NC(C)C)nc2N)c1 | - | - | 94 | 0 | 55 | -93
CCc1nc(N2CCCCC2C(=O)O)c2oc3ccccc3c2n1 (configuration not stated) | 0 | 0 | 0 | 0 | 0 | 0
C[C@@H]1CN([C@@H](C)CO)C(=O)c2cc(NS(C)(=O)=O)ccc2O[C@@H](C)CCCCO[C@@H]1CN(C)Cc1ccc(C(F)(F)F)cc1 | 0 | 0 | - | - | - | -
Cc1sc2nc(C(C)C)nc(SCC(=O)N3CCN(C(=O)c4ccco4)CC3)c2c1C | - | 62 | 0 | 0 | 0 | 0
O=S1(=O)c2ccccc2OC(COCc2ccccc2)CN1C1CC1 (configuration not stated) | 109 | 0 | - | - | 0 | -
CC(=O)N1[C@@H]2CN(C(=O)NC(C)C)C[C@H]1C2c1ccc(Br)cc1 (some centres not stated) | 0 | - | - | - | - | -
COc1ccc2c(c1)CCc1c(C(=O)Nc3cc(C)n(Cc4ccc(Cl)cc4)n3)noc1-2 | 47 | 0 | 0 | 0 | 0 | 0
CCN(CC)CCNCc1cc(Br)ccc1OCC(=O)NCc1ccccc1 | 0 | 0 | 0 | 0 | 0 | 0
COc1cccc(/C=N/NC(=O)CN(C2=NS(=O)(=O)c3ccccc32)c2ccccc2)c1 | 0 | 0 | 0 | 0 | 0 | 0
COC(=O)C1=C(C)N(Cc2cccc(C(F)(F)F)c2)C(=NCc2ccc3c(c2)OCO3)NC1c1cccc(C(F)(F)F)c1 (configuration not stated) | - | 0 | - | - | - | -
CCC(=O)N(C)C[C@@H]1Oc2ncc(C#Cc3ccncc3)cc2C(=O)N([C@@H](C)CO)C[C@@H]1C | 0 | 0 | - | - | - | -
CCc1nc(N2CCCCC2C)c2oc3ccccc3c2n1 (configuration not stated) | 0 | 75 | 0 | 0 | 0 | 0
CCCN(C)C[C@H]1Oc2cc(C#CCOC)ccc2S(=O)(=O)N([C@H](C)CO)C[C@H]1C | 0 | 0 | - | - | - | -
C=CC(=O)N1C/C(=C/c2ccc(Cl)cc2)C(=O)/C(=C\c2ccc(Cl)cc2)C1 | - | 102 | - | - | 0 | -
O=C(N[C@H]1CC[C@H](CCn2cc(C3CCCCC3)nn2)O[C@H]1CO)c1cccnc1 | 0 | 0 | - | - | - | -
CN1CCN(C(=O)C[C@H]2CC[C@H]3[C@@H](COC[C@@H](O)CN3C(=O)Cc3ccccc3)O2)CC1 | 0 | 0 | - | - | - | -
CCOC(=O)CSc1nc(Cc2ccccc2)nc2ccccc12 | 0 | 56 | 0 | 0 | 0 | 0
C[C@@H]1CCCCO[C@@H](CN(C)C(=O)NC2CCCCC2)[C@H](C)CN([C@H](C)CO)C(=O)c2cc(NS(C)(=O)=O)ccc2O1 | 0 | 0 | - | - | - | -
COc1ccc(C(C(=O)NC(C)(C)C)N(CCC(C)C)C(=O)CCC(=O)Nc2cc(C)on2)cc1 (configuration not stated) | 0 | 69.1 | 0 | 0 | 0 | 0
SMILES | INS-1E GSIS act | HIV Env fusion | GSK3A inh | STK33 kinase inh | CDK5 inh | GSK3B inh
C/C=C/c1ccc([C@@H]2[C@H](CO)N(C(=O)CN(C)C)C23CN(C(=O)C2CCC2)C3)cc1 | 0 | - | - | - | - | -
C[C@@H]1CN([C@@H](C)CO)C(=O)c2cccc(NC(=O)Nc3cccc4ccccc34)c2O[C@H]1CN(C)C(=O)NC1CCCCC1 | 0 | 0 | - | - | - | -
CO[C@H]1CN(C)C(=O)c2cc(NS(=O)(=O)c3ccc(C)cc3)ccc2OC[C@@H](C)NC[C@@H]1C | 0 | 0 | - | - | - | -
C[C@@H]1CN([C@H](C)CO)C(=O)CCCn2cc(nn2)CO[C@H]1CN(C)Cc1cccc(O)c1 | 0 | 0 | - | - | - | -
CN(C)CCCNC(=O)C[C@H]1CC[C@H]2[C@@H](COc3ccc(NC(=O)C4CCC4)cc3C(=O)N2C)O1 | 0 | - | - | - | - | -
C=CCn1c(SCC#N)nc2sc(CC)cc2c1=O | 89 | 0 | 0 | 0 | 0 | 0
Cc1ccccc1CSc1nnc(-c2ccncc2)o1 | 0 | 0 | 53 | 0 | 0 | -55

Source: PubChem BioAssay
